Results from ChEMBL document CHEMBL6115033, “Discovery of a Pyrazolopyridinone-Based MYC Inhibitor That Selectively Engages Intracellular c-MYC and Disrupts MYC-MAX Heterodimerization” (J Med Chem, 2025).
Calls of active or inactive are those of the source. The rule behind the calls is not given here.

Experiments:
[1] = Antiproliferative activity against tetracycline-treated human P493-6 cells expressing MYC assessed as inhibition of cell proliferation incubated for 96 hrs by cell titer glo assay; type: functional, cell-based; settings: P493-6, 96 h
Method in brief: (§1)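 P493-6 cells (3000/well, RPMI) were seeded overnight at 37 °C, then given compounds at final 0.14–100 µM for 96 h. MYC-off cells were pretreated with 0.1 µg/mL tetracycline for 72 h. Read-out was CellTiter-Glo luminescence after equilibration to room temperature. IC50 was determined in high-MYC and MYC-off cells.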

MCF7 = experiment: Antiproliferative activity against human MCF7 cells assessed as cell viability incubated for 96 hrs by MTT assay; type: functional, cell-based; settings: MCF7, 96 h
Method in brief: (§2)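 Adherent cells (2000/well) attached overnight, then exposed to compounds at 0.14–100 µM for 96 h in DMEM with 10% FBS. MTT at 0.5 mg/mL for 4 h in the dark, formazan dissolved in DMSO, absorbance at 570 nm. Compounds were freshly prepared in DMSO, with DMSO below 1%.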

[2] = Selectivity index, ratio of IC50 for antiproliferative activity against tetracycline-treated human P493-6 cells expressing MYC assessed as inhibition of cell proliferation to IC50 for antiproliferative activity against human P493-6 cells expressing MYC assessed as inhibition of cell proliferation; type: functional
Method in brief: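 MYC-off P493-6 cells obtained by 72 h pretreatment with 0.1 µg/mL tetracycline and compared with untreated MYC-high cells. Cells seeded at 3000 per 100 uL, held overnight at 37 °C, then treated at 0.14–100 uM final for 96 h. Viability read by CellTiter-Glo luminescence. IC50 values determined in both states and compared as a selectivity index.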

MDA-MB-231 = experiment: Antiproliferative activity against human MDA-MB-231 cells assessed as cell viability incubated for 96 hrs by MTT assay; type: functional, cell-based; settings: MDA-MB-231, 96 h; method in brief: as §2
MDA-MB-468 = experiment: Antiproliferative activity against human MDA-MB-468 cells assessed as cell viability incubated for 96 hrs by MTT assay; type: functional, cell-based; settings: MDA-MB-468, 96 h; method in brief: as §2
[3] = Antiproliferative activity against human P493-6 cells expressing MYC assessed as inhibition of cell proliferation incubated for 96 hrs by cell titer glo assay; type: functional, cell-based; settings: P493-6, 96 h; method in brief: as §1
P493-6 [4] = experiment: Antiproliferative activity against human P493-6 cells expressing MYC assessed as inhibition of cell proliferation at 25 uM incubated for 96 hrs by cell titer glo assay; type: functional, cell-based
Method in brief: (§3)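 P493-6 cells, either untreated (high MYC) or MYC-off after 0.1 µg/mL tetracycline for 72 h, were exposed to 25 µM for 96 h. Read-out was % survival by CellTiter-Glo luminescence. Mean ± SD, n = 6, unpaired t-test.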

[5] = target: T1, c-Myc/c-Max (Homo sapiens) (UniProt P01106+P61244); experiment: Disruption of MYC-MAX interaction in human MDA-MB-468 cells assessed as reduction in myc level at 25 uM; type: cell-based
T1 sequence (P01106 whole entry): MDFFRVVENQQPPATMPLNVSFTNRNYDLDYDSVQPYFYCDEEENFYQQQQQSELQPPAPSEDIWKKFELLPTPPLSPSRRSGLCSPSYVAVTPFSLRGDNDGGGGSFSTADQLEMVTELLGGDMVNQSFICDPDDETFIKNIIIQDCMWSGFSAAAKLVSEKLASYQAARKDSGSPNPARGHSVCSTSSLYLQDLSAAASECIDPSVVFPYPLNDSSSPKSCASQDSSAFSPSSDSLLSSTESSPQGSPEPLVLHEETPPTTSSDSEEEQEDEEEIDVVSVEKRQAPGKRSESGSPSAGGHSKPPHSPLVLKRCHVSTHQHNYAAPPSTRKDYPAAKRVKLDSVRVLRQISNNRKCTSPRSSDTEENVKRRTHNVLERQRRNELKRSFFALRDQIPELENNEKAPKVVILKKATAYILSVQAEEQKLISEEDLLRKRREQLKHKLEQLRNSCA
T1 sequence (P61244 2-160 partner limits assumed): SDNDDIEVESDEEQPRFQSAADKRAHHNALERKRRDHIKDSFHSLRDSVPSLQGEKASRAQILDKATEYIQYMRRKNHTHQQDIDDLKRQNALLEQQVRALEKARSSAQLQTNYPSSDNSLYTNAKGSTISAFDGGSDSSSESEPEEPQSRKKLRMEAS

[6] = target: T1, c-Myc/c-Max (Homo sapiens); experiment: Disruption of MYC-MAX interaction in human P493-6 cells assessed as reduction in myc level at 25 uM; type: cell-based
P493-6 [7] = experiment: Antiproliferative activity against tetracycline-treated human P493-6 cells expressing MYC assessed as inhibition of cell proliferation at 25 uM incubated for 96 hrs by cell titer glo assay; type: functional, cell-based; method in brief: as §3
[8] = Induction of apoptosis in human P493-6 cells assessed as viable cells at 25 uM incubated for 24 hrs by Annexin V/PI staining based flow cytometry analysis (reference value: 90.8%); type: functional; settings: read-out: Activity
[9] = Induction of apoptosis in human P493-6 cells assessed as early apoptotic cells at 25 uM incubated for 24 hrs by Annexin V/PI staining based flow cytometry analysis (reference value: 2.52 %); type: functional
[10] = Induction of apoptosis in human P493-6 cells assessed as necrotic cells at 25 uM incubated for 24 hrs by Annexin V/PI staining based flow cytometry analysis (reference value: 0.11 %); type: functional
[11] = Induction of apoptosis in human P493-6 cells assessed as late apoptotic cells at 25 uM incubated for 24 hrs by Annexin V/PI staining based flow cytometry analysis (reference value: 6.52 %); type: functional

SMILES | IC50 (MCF7) | IC50 (MDA-MB-231) | IC50 (MDA-MB-468) | Activity [5] | Activity [6] | IC50 [1] | Ratio IC50 [2] | IC50 [3] | Activity (P493-6 [4]) | Activity (P493-6 [7]) | viability at 25 µM [8] | Activity [9] | Activity [10] | Activity [11]
COc1ccc(-c2nn(-c3ccccc3)c3[nH]c(=O)c(C#N)cc23)cc1 | 16.6 µM | 38 µM | 33.1 µM |  |  | > 100 µM | >4 | 20.9 µM |  |  |  |  |  | 
Cc1ccc(-c2nn(-c3ccccc3)c3[nH]c(=O)c(C#N)cc23)cc1 | 20.4 µM | 34.7 µM | 32.4 µM |  |  | 51.3 µM | 2.4 | 21.1 µM |  |  |  |  |  | 
Cc1ccc(-c2nn(-c3ccc(Cl)cc3)c3[nH]c(=O)c(C#N)cc23)cc1 | > 100 µM | 58.9 µM | 71.6 µM |  |  |  |  |  |  |  |  |  |  | 
N#Cc1cc2c(-c3ccc(F)cc3)nn(-c3ccc(F)cc3)c2[nH]c1=O | 9.3 µM | > 100 µM | 79.4 µM |  |  | > 100 µM |  | > 100 µM |  |  |  |  |  | 
CCc1ccc(/C=C2/SC(=S)NC2=O)cc1 |  | 44.7 µM | 39.8 µM |  |  | 59.5 µM | 1.7 | 35.1 µM |  |  | 89.3% | 2.54% | 0.062% | 8.06%

Now those with a lower IC50 (MDA-MB-231), led by results:

IC50 (MCF7) | IC50 (MDA-MB-231) | IC50 (MDA-MB-468) | Activity [5] | Activity [6] | SMILES | IC50 [1] | Ratio IC50 [2] | IC50 [3] | Activity (P493-6 [4]) | Activity (P493-6 [7]) | viability at 25 µM [8] | Activity [9] | Activity [10] | Activity [11]
12.2 µM | 5.5 µM | 13.2 µM | Active | Active | N#Cc1cc2c(-c3ccc(Br)cc3)nn(-c3ccccc3)c2[nH]c1=O | 35.9 µM | 2.3 | 15.6 µM | Active | Active |  |  |  | 
9.3 µM | 9.8 µM | 7.9 µM |  |  | COc1ccc(-n2nc(-c3ccc(C)cc3)c3cc(C#N)c(=O)[nH]c32)cc1 | 75.9 µM | 1.5 | 51.2 µM |  |  |  |  |  | 
